Activity calls are given as the source filed them. The calls are words filed in the database; no cut-off is given here.
What was measured:
[1] = target: Ribosomal protein S6 kinase alpha-4 (Homo sapiens) (UniProt O75676); test: Inhibition of MSK2 domain1 in human SKCO1 cells at 1 uM after 4 hrs using biotin labeled DLKLENVLLDSEGHIVLTDFGLSK probe by mass-spectrometric analysis relative to control; format: cell-based
[2] = target: Serine/threonine-protein kinase greatwall (Homo sapiens) (UniProt Q96GX5); test: Inhibition of MASTL in human SKCO1 cells at 1 uM after 4 hrs using biotin labeled LYAVKVVK probe by mass-spectrometric analysis relative to control; format: cell-based
[3] = target: Phosphatidylinositol 3-kinase catalytic subunit type 3 (Homo sapiens) (UniProt Q8NEB9); test: Inhibition of PIK3C3 in human SKCO1 cells at 1 uM after 4 hrs using biotin labeled TEDGGKYPVIFKHGDDLRQDQLILQIISLMDK probe by mass-spectrometric analysis relative to control; format: cell-based
Sequence of Phosphatidylinositol 3-kinase catalytic subunit type 3 (Homo sapiens) (Q8NEB9 whole entry): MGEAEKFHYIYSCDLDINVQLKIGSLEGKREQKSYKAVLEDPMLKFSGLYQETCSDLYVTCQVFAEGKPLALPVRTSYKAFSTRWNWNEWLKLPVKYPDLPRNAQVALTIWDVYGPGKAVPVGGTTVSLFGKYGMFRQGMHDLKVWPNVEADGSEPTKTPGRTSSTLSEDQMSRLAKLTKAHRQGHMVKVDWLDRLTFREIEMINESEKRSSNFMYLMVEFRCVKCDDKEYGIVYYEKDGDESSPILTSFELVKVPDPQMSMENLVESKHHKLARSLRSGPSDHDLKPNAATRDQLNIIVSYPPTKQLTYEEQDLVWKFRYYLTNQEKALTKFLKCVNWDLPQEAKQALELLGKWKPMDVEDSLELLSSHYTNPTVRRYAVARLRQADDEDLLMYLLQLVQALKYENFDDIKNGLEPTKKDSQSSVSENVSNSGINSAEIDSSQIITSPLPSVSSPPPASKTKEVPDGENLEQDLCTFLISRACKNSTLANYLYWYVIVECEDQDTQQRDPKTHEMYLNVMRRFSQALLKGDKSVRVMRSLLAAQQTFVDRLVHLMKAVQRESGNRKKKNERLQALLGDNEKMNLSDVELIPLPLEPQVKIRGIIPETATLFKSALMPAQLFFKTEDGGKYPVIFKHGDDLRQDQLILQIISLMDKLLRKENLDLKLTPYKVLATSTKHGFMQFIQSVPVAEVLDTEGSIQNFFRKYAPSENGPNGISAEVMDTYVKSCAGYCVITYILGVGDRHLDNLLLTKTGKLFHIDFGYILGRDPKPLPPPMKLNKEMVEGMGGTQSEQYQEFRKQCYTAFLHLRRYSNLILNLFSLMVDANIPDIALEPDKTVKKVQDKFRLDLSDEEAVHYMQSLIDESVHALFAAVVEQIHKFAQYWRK

[4] = target: T1, Dual specificity mitogen-activated protein kinase kinase 5 (Homo sapiens) (UniProt Q13163); test: Inhibition of MAP2K5 in human SKCO1 cells at 1 uM after 4 hrs using biotin labeled DVKPSNMLVNTR probe by mass-spectrometric analysis relative to control; format: cell-based
T1 sequence (whole entry): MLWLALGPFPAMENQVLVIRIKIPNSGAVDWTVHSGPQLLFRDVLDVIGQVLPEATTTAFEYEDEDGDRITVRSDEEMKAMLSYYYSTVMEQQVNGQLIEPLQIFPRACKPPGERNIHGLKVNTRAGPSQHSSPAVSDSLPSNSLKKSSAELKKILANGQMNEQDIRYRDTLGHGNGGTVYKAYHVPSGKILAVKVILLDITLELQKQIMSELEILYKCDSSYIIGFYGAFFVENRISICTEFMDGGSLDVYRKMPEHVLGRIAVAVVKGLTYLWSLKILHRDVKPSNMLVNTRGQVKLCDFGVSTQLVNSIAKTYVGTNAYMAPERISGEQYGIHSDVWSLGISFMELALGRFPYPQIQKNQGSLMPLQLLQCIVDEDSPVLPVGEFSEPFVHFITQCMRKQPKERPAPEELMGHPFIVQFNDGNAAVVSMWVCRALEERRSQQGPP

[5] = target: T2, Serine/threonine-protein kinase TAO1 (Homo sapiens) (UniProt Q7L7X3); test: Inhibition of TAO1 in human SKCO1 cells at 1 uM after 4 hrs using biotin labeled DIKAGNILLTEPGQVK probe by mass-spectrometric analysis relative to control; format: cell-based
T2 sequence (whole entry): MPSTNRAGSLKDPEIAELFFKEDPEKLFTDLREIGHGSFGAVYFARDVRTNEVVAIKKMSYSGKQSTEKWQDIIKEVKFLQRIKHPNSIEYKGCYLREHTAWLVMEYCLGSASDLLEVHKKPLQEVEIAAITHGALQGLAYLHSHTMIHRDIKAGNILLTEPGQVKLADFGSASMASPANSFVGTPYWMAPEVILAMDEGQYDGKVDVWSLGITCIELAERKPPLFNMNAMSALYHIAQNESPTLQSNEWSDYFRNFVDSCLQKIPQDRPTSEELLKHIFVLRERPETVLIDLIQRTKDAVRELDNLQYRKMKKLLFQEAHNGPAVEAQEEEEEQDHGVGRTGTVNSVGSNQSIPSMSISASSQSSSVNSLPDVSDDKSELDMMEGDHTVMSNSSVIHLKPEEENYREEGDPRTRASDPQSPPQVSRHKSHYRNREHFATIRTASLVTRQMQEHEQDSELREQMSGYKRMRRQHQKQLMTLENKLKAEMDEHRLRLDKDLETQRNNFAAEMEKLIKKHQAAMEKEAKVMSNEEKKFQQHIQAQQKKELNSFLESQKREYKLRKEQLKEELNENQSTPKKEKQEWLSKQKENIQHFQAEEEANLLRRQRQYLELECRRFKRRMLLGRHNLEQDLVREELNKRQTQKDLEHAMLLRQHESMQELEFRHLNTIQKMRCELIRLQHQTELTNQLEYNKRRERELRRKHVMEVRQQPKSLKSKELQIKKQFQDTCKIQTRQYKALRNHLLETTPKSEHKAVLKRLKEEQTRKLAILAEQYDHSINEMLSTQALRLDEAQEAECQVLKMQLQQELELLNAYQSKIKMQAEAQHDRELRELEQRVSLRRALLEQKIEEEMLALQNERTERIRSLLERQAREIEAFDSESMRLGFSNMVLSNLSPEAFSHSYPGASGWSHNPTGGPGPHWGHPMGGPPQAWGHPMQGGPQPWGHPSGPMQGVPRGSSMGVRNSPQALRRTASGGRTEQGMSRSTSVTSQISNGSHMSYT
Outline: (§1)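 Live SK-CO-1 cells exposed to compound at 1 μM or DMSO for 4 h (KiNativ). Lysates then labeled with lysine-reactive ATP/ADP-biotin probe, and probe-labeled kinase peptides quantified by mass spectrometry. Percent inhibition of probe-dependent recovery calculated relative to DMSO-treated cells.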

[6] = target: Phosphatidylinositol 4-kinase beta (Homo sapiens) (UniProt Q9UBF8); test: Inhibition of PI4KB in human SKCO1 cells at 1 uM after 4 hrs using biotin labeled VPHTQAVVLNSKDK probe by mass-spectrometric analysis relative to control; format: cell-based; outline: as §1
Sequence of Phosphatidylinositol 4-kinase beta (Homo sapiens) (Q9UBF8 2-816 limits assumed): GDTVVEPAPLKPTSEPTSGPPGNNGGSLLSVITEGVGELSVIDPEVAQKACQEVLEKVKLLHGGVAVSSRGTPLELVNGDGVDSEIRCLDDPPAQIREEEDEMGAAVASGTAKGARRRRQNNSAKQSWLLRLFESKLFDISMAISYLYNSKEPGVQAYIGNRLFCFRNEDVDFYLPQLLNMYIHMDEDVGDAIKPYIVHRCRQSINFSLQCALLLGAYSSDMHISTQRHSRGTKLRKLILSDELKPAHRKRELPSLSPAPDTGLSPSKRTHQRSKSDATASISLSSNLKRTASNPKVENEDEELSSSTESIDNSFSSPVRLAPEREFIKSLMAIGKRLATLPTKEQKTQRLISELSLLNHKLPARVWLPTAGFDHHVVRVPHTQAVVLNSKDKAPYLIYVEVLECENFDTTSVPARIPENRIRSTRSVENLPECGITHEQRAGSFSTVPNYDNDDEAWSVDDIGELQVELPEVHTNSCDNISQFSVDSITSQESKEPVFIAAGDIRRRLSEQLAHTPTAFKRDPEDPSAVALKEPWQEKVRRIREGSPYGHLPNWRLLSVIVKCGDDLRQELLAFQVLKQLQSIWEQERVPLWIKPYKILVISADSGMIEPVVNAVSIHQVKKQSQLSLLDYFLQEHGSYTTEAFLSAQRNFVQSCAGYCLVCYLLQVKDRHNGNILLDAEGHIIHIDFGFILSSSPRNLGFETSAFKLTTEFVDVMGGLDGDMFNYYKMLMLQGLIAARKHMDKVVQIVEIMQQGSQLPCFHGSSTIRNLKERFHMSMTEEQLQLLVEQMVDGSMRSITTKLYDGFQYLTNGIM

ASPC1 = test: Antiproliferative activity against human AsPC1 cells harboring KRAS G12D mutant after 72 hrs by CellTiter-Glo assay; format: functional, cell-based; settings: ASPC1, 72 h
[7] = target: Cyclin-dependent kinase 17 (Homo sapiens) (UniProt Q00537); test: Inhibition of PCTAIRE2 in human SKCO1 cells at 1 uM after 4 hrs using biotin labeled SKLTENLVALKEIR probe by mass-spectrometric analysis relative to control; format: cell-based; outline: as §1
Sequence of Cyclin-dependent kinase 17 (Homo sapiens) (Q00537 whole entry, looked up): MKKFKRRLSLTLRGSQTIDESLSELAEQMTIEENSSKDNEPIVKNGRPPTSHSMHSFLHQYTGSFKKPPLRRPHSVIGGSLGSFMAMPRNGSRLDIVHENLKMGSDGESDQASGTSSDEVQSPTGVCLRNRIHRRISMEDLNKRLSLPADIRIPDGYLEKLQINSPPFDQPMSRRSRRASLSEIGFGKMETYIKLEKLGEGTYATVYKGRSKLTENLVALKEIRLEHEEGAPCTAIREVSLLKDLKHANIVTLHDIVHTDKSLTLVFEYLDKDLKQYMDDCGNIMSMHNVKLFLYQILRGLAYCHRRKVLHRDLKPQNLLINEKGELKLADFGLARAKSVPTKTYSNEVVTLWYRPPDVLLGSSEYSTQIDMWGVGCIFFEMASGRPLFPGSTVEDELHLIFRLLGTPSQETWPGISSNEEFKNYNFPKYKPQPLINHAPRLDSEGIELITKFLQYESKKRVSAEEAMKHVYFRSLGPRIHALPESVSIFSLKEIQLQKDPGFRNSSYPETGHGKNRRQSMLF

[8] = target: Mitogen-activated protein kinase kinase kinase 5 (Homo sapiens) (UniProt Q99683); test: Inhibition of MAP3K5 in human SKCO1 cells at 1 uM after 4 hrs using biotin labeled DIKGDNVLINTYSGVLK probe by mass-spectrometric analysis relative to control; format: cell-based
Sequence of Mitogen-activated protein kinase kinase kinase 5 (Homo sapiens) (Q99683 whole entry): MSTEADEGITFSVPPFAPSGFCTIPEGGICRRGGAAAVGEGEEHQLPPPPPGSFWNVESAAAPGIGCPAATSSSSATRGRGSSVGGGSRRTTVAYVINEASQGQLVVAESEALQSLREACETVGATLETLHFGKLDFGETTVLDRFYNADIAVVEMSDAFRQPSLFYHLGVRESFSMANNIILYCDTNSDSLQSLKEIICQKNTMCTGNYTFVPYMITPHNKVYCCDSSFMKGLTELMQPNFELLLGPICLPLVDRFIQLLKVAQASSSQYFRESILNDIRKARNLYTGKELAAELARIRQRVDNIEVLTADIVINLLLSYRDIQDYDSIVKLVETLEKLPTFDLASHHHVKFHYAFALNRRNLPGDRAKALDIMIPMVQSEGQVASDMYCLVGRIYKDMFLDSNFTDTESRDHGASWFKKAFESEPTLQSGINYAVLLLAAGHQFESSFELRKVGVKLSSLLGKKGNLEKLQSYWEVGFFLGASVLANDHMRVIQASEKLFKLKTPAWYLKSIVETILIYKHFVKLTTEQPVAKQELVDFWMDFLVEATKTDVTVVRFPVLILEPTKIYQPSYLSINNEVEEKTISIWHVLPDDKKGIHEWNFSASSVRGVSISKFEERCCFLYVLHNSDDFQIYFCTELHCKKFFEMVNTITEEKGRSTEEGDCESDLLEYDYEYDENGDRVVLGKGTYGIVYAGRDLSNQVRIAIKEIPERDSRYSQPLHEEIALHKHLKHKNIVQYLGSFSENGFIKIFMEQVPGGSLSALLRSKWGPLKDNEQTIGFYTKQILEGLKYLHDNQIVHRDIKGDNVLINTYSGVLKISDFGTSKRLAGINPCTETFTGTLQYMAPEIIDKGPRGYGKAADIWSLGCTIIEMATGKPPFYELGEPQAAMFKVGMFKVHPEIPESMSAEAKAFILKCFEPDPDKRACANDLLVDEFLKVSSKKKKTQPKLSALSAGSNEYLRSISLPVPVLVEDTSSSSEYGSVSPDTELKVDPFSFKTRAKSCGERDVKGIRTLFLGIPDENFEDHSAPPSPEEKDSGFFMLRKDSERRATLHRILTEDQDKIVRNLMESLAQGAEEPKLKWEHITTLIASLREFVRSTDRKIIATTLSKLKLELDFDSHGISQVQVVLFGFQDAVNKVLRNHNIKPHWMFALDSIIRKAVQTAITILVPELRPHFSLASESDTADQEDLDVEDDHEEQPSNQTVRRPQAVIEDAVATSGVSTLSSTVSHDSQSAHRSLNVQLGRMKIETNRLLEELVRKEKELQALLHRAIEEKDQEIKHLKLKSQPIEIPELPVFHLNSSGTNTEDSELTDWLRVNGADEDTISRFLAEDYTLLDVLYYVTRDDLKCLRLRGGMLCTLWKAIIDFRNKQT

[9] = tested on: MAP4K2 / germinal center kinase (Homo sapiens); test: Inhibition of GCK in human SKCO1 cells at 1 uM after 4 hrs using biotin labeled DIKGANLLLTLQGDVK probe by mass-spectrometric analysis relative to control
[10] = target: SRSF protein kinase 1 (Homo sapiens) (UniProt Q96SB4); test: Inhibition of SRPK1 in human SKCO1 cells at 1 uM after 4 hrs using biotin labeled IIHTDIKPENILLSVNEQYIR probe by mass-spectrometric analysis relative to control; format: cell-based; outline: as §1
[11] = target: Tyrosine-protein kinase SYK (Homo sapiens) (UniProt P43405); test: Inhibition of SYK in human SKCO1 cells at 1 uM after 4 hrs using biotin labeled ISDFGLSKALR probe by mass-spectrometric analysis relative to control; format: cell-based; outline: as §1
HEL = test: Antiproliferative activity against human HEL cells at […] to […] nM after 72 hrs by CellTiter-Glo assay; format: functional, cell-based
[12] = target: Mitogen-activated protein kinase 14 (Homo sapiens) (UniProt Q16539); test: Inhibition of p38a in human SKCO1 cells at 1 uM after 4 hrs using biotin labeled DLKPSNLAVNEDCELK probe by mass-spectrometric analysis relative to control; format: cell-based; outline: as §1
Sequence of Mitogen-activated protein kinase 14 (Homo sapiens) (Q16539 whole entry): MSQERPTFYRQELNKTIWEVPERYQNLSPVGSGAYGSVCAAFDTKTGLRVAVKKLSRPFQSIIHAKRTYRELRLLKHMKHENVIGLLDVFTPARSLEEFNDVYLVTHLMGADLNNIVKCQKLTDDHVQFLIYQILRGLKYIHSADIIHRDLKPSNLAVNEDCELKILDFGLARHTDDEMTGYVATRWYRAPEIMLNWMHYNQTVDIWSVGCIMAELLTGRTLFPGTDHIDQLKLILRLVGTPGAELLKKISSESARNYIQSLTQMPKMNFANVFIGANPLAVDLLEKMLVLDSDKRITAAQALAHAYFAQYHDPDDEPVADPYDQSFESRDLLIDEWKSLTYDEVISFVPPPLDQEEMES

Sequence of Ribosomal protein S6 kinase alpha-4 (Homo sapiens) (O75676 whole entry, looked up, the tested form may be a part): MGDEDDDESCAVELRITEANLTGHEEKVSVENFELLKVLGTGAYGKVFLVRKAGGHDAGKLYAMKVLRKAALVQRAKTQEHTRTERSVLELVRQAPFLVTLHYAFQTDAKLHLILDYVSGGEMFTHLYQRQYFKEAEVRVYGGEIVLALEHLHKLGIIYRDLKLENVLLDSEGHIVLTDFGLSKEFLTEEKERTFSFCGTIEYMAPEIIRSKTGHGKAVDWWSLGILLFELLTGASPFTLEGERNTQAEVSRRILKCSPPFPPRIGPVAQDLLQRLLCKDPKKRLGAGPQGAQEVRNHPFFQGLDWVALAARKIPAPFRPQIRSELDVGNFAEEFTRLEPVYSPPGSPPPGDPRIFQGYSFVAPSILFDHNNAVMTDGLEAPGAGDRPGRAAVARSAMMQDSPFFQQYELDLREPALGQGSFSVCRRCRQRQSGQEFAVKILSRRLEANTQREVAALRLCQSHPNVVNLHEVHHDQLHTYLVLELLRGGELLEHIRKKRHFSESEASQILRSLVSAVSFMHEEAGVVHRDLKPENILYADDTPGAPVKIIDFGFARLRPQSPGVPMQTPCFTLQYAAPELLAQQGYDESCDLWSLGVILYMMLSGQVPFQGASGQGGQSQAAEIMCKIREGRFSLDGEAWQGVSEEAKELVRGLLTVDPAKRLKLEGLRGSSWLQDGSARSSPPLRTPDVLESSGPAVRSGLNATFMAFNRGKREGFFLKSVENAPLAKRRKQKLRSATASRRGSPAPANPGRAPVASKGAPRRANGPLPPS

| SMILES | inhibition [1] | inhibition [2] | inhibition [3] | inhibition [4] | inhibition [5] | inhibition [6] | IC50 (ASPC1) | inhibition [7] | inhibition [8] | inhibition [9] | inhibition [10] | inhibition [11] | Activity (HEL) | inhibition [12] |
| --- | --- | --- | --- | --- | --- | --- | --- | --- | --- | --- | --- | --- | --- | --- |
| COc1cc(O)c2c(c1)/C=C/C[C@H](O)[C@H](O)C(=O)/C=C\C[C@H](C)OC2=O | 39.8% | 51.7% | 15.1% | 86.8% | 39.4% | 21.8% | 6.02 µM | 21.2% | – | – | – | – | – | – |
| C=CC(=O)Nc1ccccc1Nc1nc(Nc2ccc(N3CCN(C)CC3)cc2)ncc1Cl | 24.5% | – | 21.1% | 38.1% | 13.1% | 14.7% | – | 3.7% | 25.5% | 37.1% | 2.9% | -1.2% | inactive | -7.7% |
| C=CC(=O)Nc1ccccc1Oc1nc(Nc2cnn(CCOC)c2)ncc1Cl | 10.4% | 41.3% | – | – | 9.6% | 27.2% | 1.34 µM | 21.9% | 10% | 34.3% | -6.1% | -0.4% | inactive | -3.3% |
